Hits are enriched below; roughly 5.8% of the tested compounds scored in any of these assays.
GASC1 inh: inhibitors of GASC-1 (KDM4C) histone demethylase, primary screen, biochemical, single concentration HTS | GST-KDM4C 2-372, H3K9me3 peptide, LANCE TR-FRET | inhibition, % at 12.5 µM | 0.15% of 96,000 active;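 active means mean replicate inhibition above about 25%, with at least 55% of replicates also reaching it, limit read from the data, passing the limit was not always enough; inconclusive means only one of those two conditions met; inactive means neither condition met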
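reagent = H3K9me3 peptide substrate, Fe(II), 2-oxoglutarate | system = GST-tagged GASC-1 (JMJD2C) catalytic fragment, aa 2-372 | amount = enzyme final amount 10 nM | read-out = Fall in 671/618 emission ratio as inhibition | medium = HEPES buffer, pH 7.5, plus ascorbate | schedule = 30 min reaction, 60 min detection, RT | measured by = LANCE TR-FRET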
IDH1 mut inh: inhibitors of IDH1 R132H reductase, primary screen, biochemical, plate reader, single point. Isocitrate dehydrogenase [NADP] cytoplasmic (Homo sapiens), O75874. diaphorase/resazurin fluorescence, 60 min. inhibition, % at 10 µM. 0.18% of 70,000 active. AID 624101, 2012; in the data active means inhibition above about 34%; inconclusive means no clear call, values can overlap the other calls; inactive means below about 11%;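 further: 0% = DMSO and 100% = no enzyme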
Target sequence (O75874 whole entry R132H): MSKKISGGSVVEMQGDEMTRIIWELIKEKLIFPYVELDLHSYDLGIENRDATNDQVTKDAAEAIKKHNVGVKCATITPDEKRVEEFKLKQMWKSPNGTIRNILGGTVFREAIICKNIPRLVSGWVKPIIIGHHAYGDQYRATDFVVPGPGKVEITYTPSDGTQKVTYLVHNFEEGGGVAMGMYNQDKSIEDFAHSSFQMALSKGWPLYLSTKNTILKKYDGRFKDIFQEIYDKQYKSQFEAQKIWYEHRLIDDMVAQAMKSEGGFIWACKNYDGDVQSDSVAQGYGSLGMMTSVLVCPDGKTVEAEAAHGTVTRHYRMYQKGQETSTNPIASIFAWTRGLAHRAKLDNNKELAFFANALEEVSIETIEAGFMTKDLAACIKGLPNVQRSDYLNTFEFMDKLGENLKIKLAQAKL
T cruzi growth-1: T. cruzi intracellular proliferation inhibitors, primary screen, cell-based, beta-gal Tulahuen parasites, NIH3T3 host, luminescence; AID 624255, 2012; T. cruzi beta-gal in NIH3T3, GalScreen luminescence, 90 h; 5.9% of 77,000 active; inhibition, % at 8.34 µM;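 active means mean inhibition above about 93%, with at least 55% of replicates each passing it, limit read from the data, passing the limit was not always enough; inconclusive means only one of those two conditions holds; inactive means neither condition holds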
Pf Dd2 growth: P. falciparum Dd2 growth inhibitors, primary screen, SYBR Green fluorescence, single dose replicates. 72 h; active compounds read low. activity change, % at 10 µM. AID 1159554, 2015. 2.3% of 94,000 active; in the data active means activity change below about -80%; inconclusive means no clear call, values can overlap the other calls
T cruzi growth-2: T. cruzi intracellular proliferation inhibitors, confirmation, cell-based, NIH3T3 host, beta-gal parasite, luminescence, cherry-pick; shares compounds with T cruzi growth-1; T. cruzi beta-gal in NIH3T3, GalScreen luminescence, 90 h; inhibition, % at 8.35 µM; 72% of 5,600 active; AID 651739, 2012;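 active means mean replicate inhibition above about 95% and at least 55% of replicates individually reaching it, limit read from the data; inconclusive means only one of the two criteria is met; inactive means neither criterion is met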
T cruzi growth-3: inhibitors of intracellular T. cruzi replication, confirmation, NIH3T3 host cells, beta-gal parasites, cherry-pick, set 2 | 21% of 5,600 active | shares compounds with T cruzi growth-1 | inhibition, % at 2.09 µM | AID 651740, 2012 | T. cruzi beta-gal in NIH3T3, GalScreen luminescence, 90 h;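 active means mean inhibition above about 95%, with at least 55% of replicates also reaching it, limit read from the data; inconclusive means meets just one of the two conditions; inactive means meets neither condition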;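 further: plate controls were neutral control median for no effect and positive control median for full effect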
3T3 cytotox: cytotoxicity in mouse NIH/3T3 fibroblasts, confirmation, cytotoxicity control for T. cruzi proliferation inhibitor project, cell-based, cherry-pick, single point | shares compounds with T cruzi growth-1 | NIH/3T3 viability, CellTiter-Glo ATP luminescence, 90 h | cytotoxicity (signal decrease), % at 8.35 µM | 14% of 5,600 active | AID 651742, 2012;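 active means mean signal decrease across replicates above about 35% based on untreated-well scatter, with enough replicates individually passing, limit read from the data; inconclusive means no rule stated though some were filed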;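 further: 0% = median of neutral control wells and 100% = median of positive control wells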
NIH3T3 tox 2: NIH/3T3 fibroblast cytotoxicity, confirmation, cytotoxicity control, cell-based, cherry-pick, single point, set 2 | shares compounds with T cruzi growth-1 | NIH/3T3 viability, CellTiter-Glo ATP luminescence, 90 h | inhibition, % at 24.9 µM | 56% of 5,600 active | AID 651744, 2012;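 active means mean loss of cell viability signal at or above a set limit, and enough replicates individually reaching it; inconclusive means meets only the mean limit or only the replicate share; inactive means meets neither condition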;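 further: 0% = median of neutral control wells and 100% = median of positive control wells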
Numbers without * were called inactive; ? = inconclusive; · = not tested or not shown.

SMILES	GASC1 inh	IDH1 mut inh	T cruzi growth-1	Pf Dd2 growth	T cruzi growth-2	T cruzi growth-3	3T3 cytotox	NIH3T3 tox 2
CCCC#Cc1ccc([C@H]2[C@@H](C#N)N(C(=O)C3CCC3)[C@H]2CO)cc1	0	·	93	-55	·	·	·	·
N#C[C@H]1[C@H](c2ccc(C#Cc3cccc(F)c3)cc2)[C@@H](CO)N1C(=O)C1CCCC1	0	·	99*	-39	94	102*	5	96*
Cc1ccc(S(=O)(=O)N(C)C[C@@H]2OCCCC[C@H](C)Oc3ccc(NS(=O)(=O)c4ccc(Cl)cc4)cc3C(=O)N([C@@H](C)CO)C[C@H]2C)cc1	2	0	106*	-27	103*	71	-37	-10
C[C@H]1CN([C@@H](C)CO)C(=O)Cc2cc(NC(=O)Cc3ccccc3)ccc2O[C@@H]1CN(C)Cc1ccc2c(c1)OCO2	2	0	102*	-44	108*	21	11	3
Cc1oc(C(C)(C)C)cc1-c1cc(N)n(-c2ccc(I)cc2)n1	·	0	·	·	·	·	·	·
O=C(C1CC1)N1CCCCN2[C@H](CO)[C@H](c3ccc(-c4cccc(F)c4)cc3)[C@@H]2C1	0	·	?	13	105*	33	25	?
O=S(=O)(Cc1ccccc1)N1CCCCN2[C@H](C1)[C@@H](c1ccc(C#Cc3ccccc3)cc1)[C@@H]2CO	-1	·	101*	-42	105*	112*	27	68*
CN(C)CC#Cc1ccc([C@H]2[C@H](CO)N3CCCCN(C(=O)Nc4cc(F)ccc4F)C[C@@H]23)cc1	5	·	105*	-55	99*	43	24	58*
COc1cccc(C2CC(C(F)(F)F)n3ncc(C(=O)NCc4cccnc4)c3N2)c1 (stereo not given)	·	0	·	·	·	·	·	·
N#Cc1c(C(F)(F)F)cc(-c2ccco2)nc1SCC(=O)Nc1cccc(C(F)(F)F)c1	·	0	·	·	·	·	·	·
COc1ccc(S(=O)(=O)N(C)C[C@@H]2OCCCC[C@@H](C)Oc3ccc(NS(=O)(=O)c4ccc(F)cc4)cc3C(=O)N([C@@H](C)CO)C[C@@H]2C)cc1	0	5	112*	-64	101*	65	-1	53*
CCn1c(=O)c(C(=O)NCC2CCCO2)c(O)c2ccccc21 (stereo not given)	·	0	·	·	·	·	·	·
C[C@@H]1CN([C@@H](C)CO)S(=O)(=O)c2ccc(C#CC3CC3)cc2O[C@H]1CN(C)C(=O)Nc1cc(F)ccc1F	0	·	104*	-37	106*	71	38*	33*
O=C(CSc1ncnc2scc(-c3ccccc3)c12)c1ccccc1	·	1	·	·	·	·	·	·
C[C@@H]1CN([C@@H](C)CO)S(=O)(=O)c2ccc(-c3ccccc3F)cc2O[C@H]1CN(C)Cc1cccnc1	4	26	101*	-68	101*	97*	56*	95*
C[C@@H]1CN([C@H](C)CO)C(=O)c2cccc(NC(=O)Nc3ccc(C(F)(F)F)cc3)c2O[C@@H]1CN(C)CC1CC1	0	0	37	-40	·	·	·	·
Cc1ccc(S(=O)(=O)N(C)C[C@H]2OCCCC[C@H](C)Oc3ccc(NC(=O)Nc4ccc(C(F)(F)F)cc4)cc3C(=O)N([C@@H](C)CO)C[C@H]2C)cc1	-2	·	·	-66	·	·	·	·
C[C@@H]1CCCCO[C@H](CN(C)Cc2ccc(C(F)(F)F)cc2)[C@@H](C)CN([C@H](C)CO)C(=O)c2cc(NS(=O)(=O)c3cccs3)ccc2O1	0	·	23	-6	·	·	·	·
COc1ccc(S(=O)(=O)Nc2cccc3c2O[C@H](CN(C)Cc2ccc(Cl)c(Cl)c2)[C@H](C)CN([C@H](C)CO)C3=O)cc1	3	-1	-12	27	·	·	·	·
Cc1noc(C)c1NC(=O)N1C[C@@H](O)COC[C@@H]2O[C@@H](CC(=O)NCC3CC3)CC[C@H]21	1	·	77	·	·	·	·	·
Cc1sc2ncnc(SCC(=O)Nc3ccc(-c4nc5ccccc5s4)cc3)c2c1C	·	-1	·	·	·	·	·	·
O=C(C1CCC1)N1CCCCN2[C@@H](CO)[C@H](c3ccc(C#CC4CCCC4)cc3)[C@@H]2C1	·	·	98*	-26	104*	92	40*	105*
Cc1ccc(S(=O)(=O)N(C)C[C@@H]2OCCCC[C@H](C)Oc3ccc(NS(=O)(=O)c4ccccc4)cc3C(=O)N([C@H](C)CO)C[C@@H]2C)cc1	0	·	?	-59	·	·	·	·
C[C@@H]1CN([C@H](C)CO)C(=O)c2cc(/C=C/c3ccccc3)cnc2O[C@@H]1CN(C)S(=O)(=O)c1ccccc1F	-4	2	84	-41	·	·	·	·
CCCC#Cc1ccc([C@@H]2[C@@H](CO)N(C(=O)C3CC3)[C@H]2C#N)cc1	2	·	101*	-14	98*	70	-5	36*
Clc1snnc1CN1CCOCC1	·	0	·	·	·	·	·	·
O=C(C1CCCC1)N1CCCCN2[C@H](CO)[C@H](c3ccc(C#CC4CC4)cc3)[C@@H]2C1	·	·	120*	-8	117*	96*	40*	16
COc1ccc(S(=O)(=O)N(C)C[C@H]2Oc3cc(-c4ccccc4OC)ccc3S(=O)(=O)N([C@H](C)CO)C[C@@H]2C)cc1	-2	·	123*	-74	100*	46	47*	57*

Screens (PubChem)
